From ChEMBL document CHEMBL3576774, “Dactylomelane diterpenes from the sea hare Aplysia depilans” (J Nat Prod, 2015)

Tests used:
Format in all cases: functional, cell-based
HeLa = experiment: Cytotoxic activity against human HeLa cells assessed as reduction in cell growth incubated for 48 hrs by MTT assay
In short: (§1)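 Monolayers maintained in DMEM with 10% FBS, penicillin/streptomycin at 37 °C, 5% CO2, and passaged at 80–90% confluence. Log-phase cells were seeded at 1 × 10^5 cells/mL and allowed to attach for 24 h. They were then exposed to DMSO-diluted compounds at various concentrations for 48 h. MTT was added at 0.5 mg/mL final for 4 h, dissolved in HCl/2-propanol, and read at 545 nm. Triplicates; IC50 from 3–4 experiments versus untreated control.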

A-431 = experiment: Cytotoxic activity against human A431 cells assessed as reduction in cell growth incubated for 48 hrs by MTT assay; details: A-431, 48 h; in short: as §1
A549 = experiment: Cytotoxic activity against human A549 cells assessed as reduction in cell growth incubated for 48 hrs by MTT assay; in short: as §1
MCF7 = experiment: Cytotoxic activity against human MCF7 cells assessed as reduction in cell growth incubated for 48 hrs by MTT assay; in short: as §1
HepG2 = experiment: Cytotoxic activity against human HepG2 cells assessed as reduction in cell growth incubated for 48 hrs by MTT assay; in short: as §1

Row | Structure (SMILES) | IC50 (HeLa; Homo sapiens, HeLa, 48 h) [µM] | IC50 (A-431) [µM] | IC50 (A549; Homo sapiens, A549, 48 h) [µM] | IC50 (MCF7; Homo sapiens, MCF7, 48 h) [µM] | IC50 (HepG2; Homo sapiens, HepG2, 48 h) [µM] | IC50 (HeLa; hela) [µM] | IC50 (A549; a549) [µM] | IC50 (MCF7; mcf7) [µM] | IC50 (HepG2; hepg2) [µM]
1 | C=CC(C)(O)CC[C@@H]1C(=C)CC[C@H](Br)[C@@]1(C)CCC(OC)C(C)(C)O (relative stereo) | > 100 | > 100 | > 100 | > 100 | > 100 |  |  |  | 
2 | C=CC(C)(O)CC[C@H]1[C@](C)(CCC=C(C)C)[C@@H](Br)CC[C@@]1(C)O (some centres undefined) | 91.7 | > 100 | > 100 | 78 | > 100 |  |  |  | 
3 | C=CC(C)(O)CC[C@@H]1C(=C)CC[C@H](Br)[C@@]1(C)CCC(=O)C(C)C (some centres undefined) | 71.4 | > 100 | > 100 | > 100 | > 100 |  |  |  | 
4 | C=CC(C)(O)CC[C@@H]1C(=C)CC[C@H](Br)[C@@]1(C)CCC(O)C(C)(C)Cl (relative stereo) | 61 | > 100 | 94.1 | 71.5 | 48.7 |  |  |  | 
5 | C=CC(C)(O)CC[C@@H]1C(=C)CC[C@H](Br)[C@@]1(C)CCC(O)C(=C)C (relative stereo) | > 100 | > 100 | > 100 | > 100 | > 100 |  |  |  | 
6 | C=CC(C)(O)CC[C@@H]1C(=C)CC[C@H](Br)[C@@]1(C)CCC(O)C(C)(C)O (relative stereo) | > 100 | > 100 | > 100 | > 100 | > 100 |  |  |  | 
7 | CCCCCCCCCCCCCCCCOP(=O)([O-])OCC[N+](C)(C)C [MILTEFOSINE] | 16.5 | 12 | 8.5 | 9.2 | 26.3 |  |  |  | 
8 | C=CC(C)(O)CC[C@@H]1C(=C)CC[C@H](Br)[C@@]1(C)CCC1OC1(C)C (relative stereo) | 57.9 | > 100 | > 100 | 71.7 | 53.8 |  |  |  | 
9 | C=CC(C)(O)CC[C@@H]1C(=C)CC[C@H](Br)[C@@]1(C)CCC(Br)C(C)(C)O (relative stereo; 2) |  |  |  |  |  | 47.4 | 86.9 | 60.7 | 66.3
10 | C=CC(C)(O)CC[C@@H]1C(=C)CC[C@H](Br)[C@@]1(C)CCC(Br)C(C)(C)O (relative stereo; 3) | 91.8 | > 100 | > 100 | > 100 | > 100 |  |  |  | 
